Source: PubChem
A selection: hits, their analogues and other compounds. The true share with any hit is near 3.2%.
CHO parental Ca = ATP-evoked calcium signal inhibitors, parental CHO, primary screen, counter-screen for OX1R antagonist project, cell-based, fluorescence, Fluo-8 calcium dye. parental CHO-K1, ATP-induced calcium, Fluo-8 fluorescence. inhibition, % at 5.6 µM. 330,000 tested, 0.63% active;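 active = inhibition above that plate's mean sample inhibition plus 3 SD, cut at about 26% in these data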;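 note: 0% = ATP-challenged DMSO wells and 100% = DMSO wells without ATP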
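Material – parental CHO cells · Reagent – ATP stimulus · Compound – single nominal dose of 5.6 µM per compound · Detection – Fluo-8 fluorescence · Read-out basis – percent inhibition of calcium signal · Controls – ATP-challenged DMSO wells low, unchallenged DMSO wells high · Repeats – no replicates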
TRPN1 ag = zebrafish TRPN1 channel agonists, primary screen, cell-based, HEK293, calcium fluorescence; HEK293 zebrafish TRPN1-YFP, Fluo-8 calcium fluorescence; 100% = response to 87 µM carbachol; activation, % at 3 µM; 220,000 tested, 0.18% active; AID 1424, 2008;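 active = activation above its plate's cutoff, the mean activation of test wells on that plate plus 3 SD, cut at about 19% in these data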;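 note: 0% = DMSO alone and 100% = 87 µM carbachol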
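Material – zebrafish TRPN1-YFP in HEK293 cells · Doses – 3 µM single point · Schedule – dye 1 h 37 °C plus 30 min RT · Signal – Fluo-8 calcium fluorescence, excitation 470-495 nm, emission 515-575 nm · Read-out – % activation versus carbachol response · Control set – carbachol high, DMSO low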
OX1R antag-1 = antagonists of human orexin 1 receptor (OX1R); AID 485270, 2010; inhibition, % at 6.6 µM; Orexin/Hypocretin receptor type 1 (Homo sapiens), O43613; 330,000 tested, 1.8% active; OX1R-expressing cells, FRET antagonist read-out; in the data active = inhibition mostly above about 38%, no sharp cut-off; inactive = mostly below about 40%;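 note: 0% = agonist challenge alone and 100% = reference antagonist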
Target sequence (O43613 whole entry, looked up): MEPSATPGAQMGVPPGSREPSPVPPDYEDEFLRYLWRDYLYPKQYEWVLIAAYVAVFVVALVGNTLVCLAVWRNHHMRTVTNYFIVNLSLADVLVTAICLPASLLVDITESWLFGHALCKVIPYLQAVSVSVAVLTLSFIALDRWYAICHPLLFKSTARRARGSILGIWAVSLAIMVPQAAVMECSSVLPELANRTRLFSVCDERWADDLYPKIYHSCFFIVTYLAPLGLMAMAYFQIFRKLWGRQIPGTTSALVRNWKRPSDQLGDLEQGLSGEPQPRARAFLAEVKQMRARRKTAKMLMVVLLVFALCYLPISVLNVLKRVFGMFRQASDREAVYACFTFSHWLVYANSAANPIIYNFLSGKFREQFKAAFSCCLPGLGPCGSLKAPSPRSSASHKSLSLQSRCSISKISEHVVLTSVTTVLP
GPR7 antag = GPR7 receptor antagonists, primary screen, cell-based, fluorescence, single concentration; Neuropeptides B/W receptor type 1 (Homo sapiens), P48145; GPR7-expressing cells, fluorescence antagonist assay; inhibition, % at 4.4 µM; 290,000 tested, 1.1% active; in the data active = inhibition above about 16%, passing the limit was not always enough;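 note: cells stimulated with the agonist NPW; 0% = agonist with vehicle and 100% = vehicle without agonist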
TRPML3 agonist = human TRPML3 channel agonists, primary screen, cell-based, HEK293 TRPML3-YFP, Fluo-8 calcium fluorescence, 3 µM; Mucolipin-3 (Homo sapiens), Q8TDD5; 100% = the carbachol control signal; activation, % at 3 µM; 220,000 tested, 0.29% active; AID 1448, 2008;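 active = activation above its plate's cutoff, the mean activation of the plate's test wells plus 3 SD, cut at about 12% in these data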;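 note: 0% = DMSO only wells and 100% = carbachol wells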
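Material: TRPML3-YFP stable HEK293 cells | Dosing: One concentration, 3 µM nominal, 0.3% DMSO | Timing: 125 s total fluorescence read per well | Technique: Fluo-8 calcium dye fluorescence, ex 470-495, em 515-575 nm | Measure: Percent activation from peak-to-basal fluorescence ratio, scaled between DMSO and carbachol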
OX1R antag-2 = OX1R (HCRTR1) antagonists, primary screen, fluorescence, CHO/OX1R cells, Fluo-8 calcium, orexin A; Orexin/Hypocretin receptor type 1 (Homo sapiens), O43613; Fluo-8 calcium fluorescence; inhibition, % at 5 µM; 330,000 tested, 0.43% active; AID 434989, 2010;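 active = inhibition above its plate's threshold, mean inhibition of all tested compounds on the plate plus 3 SD, cut at about 37% in these data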;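 note: 0% = orexin A challenge wells and 100% = SB-334867-A antagonist wells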
* hit, by the source's call; . = not tested or not shown.

SMILES	CHO parental Ca	TRPN1 ag	OX1R antag-1	GPR7 antag	TRPML3 agonist	OX1R antag-2
CCCOc1ccc(C(=O)NNC(=S)NC(=O)c2ccco2)cc1	70*	44*	19	14	41*	86*
CCCC(=O)N(Cc1cc2ccccc2[nH]c1=O)c1ccccc1OC	-12	0	41	-19	0	-11
CCN(c1ccccc1)S(=O)(=O)c1ccc(Cl)c(NC(=O)COC(=O)c2ccc(O)cc2)c1	-11	-1	23	-13	0	-7
c1csc(-c2csc3nc(CN4CCOCC4)nc(NCc4ccc5c(c4)OCO5)c23)c1	-17	-1	19	19*	-1	-19
c1ccc(COc2ccccc2CNC23CC4CC(CC(C4)C2)C3)cc1	-9	0	15	36*	1	-21
CC(C)Cc1nn2c(=O)cc(COc3ccc(NC(=O)c4ccco4)cc3)nc2s1	0	.	6	-3	.	6
COc1ccc(NC(=O)c2cc(-c3cc(Cl)ccc3O)n[nH]2)c(OC)c1	-24	.	42*	2	.	20
CSc1cccc(NC(=O)CN(C)S(=O)(=O)c2ccc(F)cc2)c1	-11	-1	43	-10	0	6
O=C(N/N=C/c1ccc(-c2ccc(Br)cc2)o1)c1ccc2c(c1)OCO2	-2	1	36*	20	1	-15
CC(N=C1NS(=O)(=O)c2ccccc21)C(=O)OCC(=O)N(C)C1CCS(=O)(=O)C1 (centres undefined)	1	.	15	.	.	-4
Cc1ccn2cc(-c3cccc(NC(=O)c4cccs4)c3)nc2c1	-20	0	75*	-7	0	-15
CC(=O)Nc1ccc(S(=O)(=O)Nc2nc3nc(-c4ccccc4)cc(-c4ccccc4)n3n2)cc1	-8	.	1	9	.	-54
CCOC(=O)COc1ccccc1/C=C\[N+](=O)[O-]	20	0	19	5	3	-7
O=C(Nc1nnc(-c2ccco2)o1)c1ccc([N+](=O)[O-])s1	-7	0	66*	-14	0	-7
N#C/C(=C/c1ccc(N2CCCCC2)o1)C(=O)Nc1ccc(Cl)cc1	77*	28*	19	10	39*	99*
O=C1CCC([N+](=O)[O-])C(C2CC=CCC2)N1 (centres undefined)	6	.	10	.	.	0
COc1ccc(Cl)cc1Nc1nc(N)c2ccccc2n1	13	.	23	10	.	-6
COc1ncc(-c2ccc3c(c2)S(=O)(=O)c2cccc(C(=O)O)c2C3=O)cn1	7	.	38*	.	.	-1
CC(=O)Nc1ccc(Br)c2ccccc12	-7	-2	8	-8	0	-16
Cc1nn(C(C)(C)C)c(OC(=O)c2ccc(Br)o2)c1Sc1ccccc1	-24	-3	38*	4	0	-19
S=C(NCc1ccc(Cl)cc1)Nc1ccncc1	52*	.	26	1	.	15
O=C(N/N=C/c1ccc(O)cc1O)C(=O)N/N=C/c1ccc(O)cc1O	-12	.	70*	5	.	-12
COc1ccc(NC(=O)c2cc3c(Cl)nc4ccccc4c3s2)cc1OC	-2	-1	66*	-14	1	11
O=C(CCOc1ccccc1)Nc1cccc(S(=O)(=O)Nc2ccccc2Cl)c1	37*	-1	55	-8	0	57*
O=C(COC(=O)c1nc(-c2ccccc2)n(-c2cccc(C(F)(F)F)c2)n1)NCc1cccs1	4	-1	20	-2	-1	-14
COc1ccc(S(=O)(=O)N2CCCC(C(=O)NCC3CCCO3)C2)cc1C (centres undefined)	-15	.	37	9	.	-6
CCN(CC)c1nc2cc(C)ccc2cc1/C=C(\C#N)C(N)=O	-19	1	5	-15	1	-37
